# In article PMC3167688 (Nuclear medicine and biology, 2009):
# What was measured:
# [1] = test system: Histone Deacetylase in the baboon brain; assay: Baboon brain PET imaging with graphical analysis; format: in vivo; details: for average reduction in Vd of [^18F]FAHA: comparison of 0.5 and 0.25 mg/kg
# HDAC = details: cited from earlier work
# [2] = cited from earlier work
# [3] = Baboon arterial plasma analysis of unmetabolized radiotracer during PET; format: in vivo
# tumor xenografts = details: cited from earlier work
# Log D = format: physicochemical
# plasma proteins = assay: Plasma protein binding; format: in vitro ADME
# [4] = Compartment modelling of [^18F]FAC uptake in baboon brain; format: in vivo; details: one animal; fixed for all four studies
# Procedure, shortened: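 Two baboons. Arterial blood was sampled every 5 s for 2 min, then at longer intervals, centrifuged, and plasma counted. Brain time-activity curves from studies with the injected labelled metabolite were fitted with one- and two-compartment models. Fitted rate constants were fixed across studies to estimate metabolite brain uptake from peripheral radiotracer metabolism, using the metabolite fraction of arterial plasma input.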
# [5] = Stability of [^18F]FAHA in medium alone; format: in vitro ADME; details: incubated in medium alone; no detection of [^18F]FAC
# Plasma protein binding = format: in vitro ADME; details: plasma
# [6] = In vitro whole blood and plasma incubation, radio-TLC; format: in vitro ADME, baboon
# Procedure, shortened: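 Arterial whole blood or plasma (0.5 ml) came from one baboon 1 h after HDAC-inhibitor pretreatment (0.25 mg/kg), just before radiotracer dosing. Radiotracer was added at room temperature. Percent intact radiotracer was measured by radio-TLC after 10, 20 and 30 min.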
compound,measurement,setting,value
"O=C(CCCCCCC(=O)Nc1ccccc1)NO [SAHA, suberanilohydroxamic acid]",average % reduction in Vd of [^18F]FAHA,"[1]; 0.25 mg/kg, Brooke",12 ± 12%
same,average % reduction in Vd of [^18F]FAHA,"[1]; 0.25 mg/kg, Lulu",25 ± 8%
same,average reduction in Vd of [^18F]FAHA,[1]; 0.25 mg/kg,25± 5%
same,average reduction in Vd of [^18F]FAHA,[1]; 0.5 mg/kg,30± 9%
same,average % reduction in Vd of [^18F]FAHA,"[1]; 1 mg/kg, Brooke, averaged over all 6 ROIs (excluding global)",43 ± 7%
same,average % reduction in Vd of [^18F]FAHA,"[1]; 1 mg/kg, Lulu, averaged over all 6 ROIs (excluding global)",52 ± 8%
same,effect on [^18F]FAHA radiotracer uptake,HDAC; rat brain study,inhibit radiotracer uptake
same,clinical doses well tolerated,[2],> 5 mg/kg
same,effect on rate of metabolism of [^18F]FAHA in baboon plasma,"[3]; SAHA 0.25, 0.5, 1.0 mg/kg iv, dose dependent manner",decrease the rate of metabolism
same,effect on [^18F]FAHA radiotracer uptake,tumor xenografts; rodent tumor xenograft study,inhibit radiotracer uptake
"O=C(O)C[18F] [[^18F]FAC, [^18F]fluoroacetate]",logD,Log D,0.70
same,% of activity unbound to plasma proteins,plasma proteins,57.2%
same,"K1 (2 compartment model, brain uptake of metabolite)",[4],0.018 ml/min/cc
same,k2 (2 compartment model),[4],0.04 min⁻¹
same,k3 (2 compartment model),[4],0.008 min⁻¹
same,k4 (2 compartment model),[4],.003 min⁻¹
"O=C(C[18F])NCCCCCC(=O)Nc1ccccc1 [[^18F]FAHA, 6-([^18F]fluoroacetamido)-1-hexanoicanilide]",peak brain uptake relative to [^18F]FAC,[1]; TACs in the same baboon,more than five times greater
same,peak uptake in rat brain,HDAC,0.44 % ID/g
same,stability in medium alone,[5],stable up to 2 h
same,fraction unbound,Plasma protein binding,0.539 ± 0.0176
same,% Unmetabolized [^18F]FAHA after incubation in vitro (radio-TLC),"[6]; Blood-post (1h after SAHA administration, 0.25 mg/kg), time 10",16%
same,% Unmetabolized [^18F]FAHA after incubation in vitro (radio-TLC),"[6]; Blood-post, time 20",0%
same,% Unmetabolized [^18F]FAHA after incubation in vitro (radio-TLC),"[6]; Blood-post, time 30",0%
same,% Unmetabolized [^18F]FAHA after incubation in vitro (radio-TLC),"[6]; Blood-pre (before SAHA pretreatment), time 10, room temperature",13%
same,% Unmetabolized [^18F]FAHA after incubation in vitro (radio-TLC),"[6]; Blood-pre, time 20",0%
same,% Unmetabolized [^18F]FAHA after incubation in vitro (radio-TLC),"[6]; Blood-pre, time 30",0%
same,% Unmetabolized [^18F]FAHA after incubation in vitro (radio-TLC),"[6]; Plasma-post (1h after SAHA administration), time 10",96%
same,% Unmetabolized [^18F]FAHA after incubation in vitro (radio-TLC),"[6]; Plasma-post, time 20",96%
same,% Unmetabolized [^18F]FAHA after incubation in vitro (radio-TLC),"[6]; Plasma-post, time 30",94%
same,% Unmetabolized [^18F]FAHA after incubation in vitro (radio-TLC),"[6]; Plasma-pre (before SAHA pretreatment), time 10",98%
same,% Unmetabolized [^18F]FAHA after incubation in vitro (radio-TLC),"[6]; Plasma-pre, time 20",94%
same,% Unmetabolized [^18F]FAHA after incubation in vitro (radio-TLC),"[6]; Plasma-pre, time 30",94%
same,% Unmetabolized [^18F]FAHA in baboon plasma,"[3]; animal 1, Baseline, 1min after bolus injection",45%
same,% Unmetabolized [^18F]FAHA in baboon plasma,"[3]; animal 1, Baseline, 5min",2%
same,% Unmetabolized [^18F]FAHA in baboon plasma,"[3]; animal 1, Baseline, 10min",1%
same,% Unmetabolized [^18F]FAHA in baboon plasma,"[3]; animal 1, SAHA 0.25mg/kg iv 1 hour before, 1min",84%
same,% Unmetabolized [^18F]FAHA in baboon plasma,"[3]; animal 1, SAHA 0.25mg/kg iv 1 hour before, 2min",35%
same,% Unmetabolized [^18F]FAHA in baboon plasma,"[3]; animal 1, SAHA 0.25mg/kg iv 1 hour before, 5min",10%
same,% Unmetabolized [^18F]FAHA in baboon plasma,"[3]; animal 1, SAHA 0.25mg/kg iv 1 hour before, 10min",6%
same,% Unmetabolized [^18F]FAHA in baboon plasma,"[3]; animal 1, SAHA 0.5mg/kg iv 1 hour before, 1min",78%
same,% Unmetabolized [^18F]FAHA in baboon plasma,"[3]; animal 1, SAHA 0.5mg/kg iv 1 hour before, 2min",39%
same,% Unmetabolized [^18F]FAHA in baboon plasma,"[3]; animal 1, SAHA 0.5mg/kg iv 1 hour before, 5min",14%
same,% Unmetabolized [^18F]FAHA in baboon plasma,"[3]; animal 1, SAHA 0.5mg/kg iv 1 hour before, 10min",7%
same,% Unmetabolized [^18F]FAHA in baboon plasma,"[3]; animal 1, SAHA 1.0mg/kg iv 1 hour before, 1min",86%
same,% Unmetabolized [^18F]FAHA in baboon plasma,"[3]; animal 1, SAHA 1.0mg/kg iv 1 hour before, 2min",34%
same,% Unmetabolized [^18F]FAHA in baboon plasma,"[3]; animal 1, SAHA 1.0mg/kg iv 1 hour before, 5min",22%
same,% Unmetabolized [^18F]FAHA in baboon plasma,"[3]; animal 1, SAHA 1.0mg/kg iv 1 hour before, 10min",10%
same,% Unmetabolized [^18F]FAHA in baboon plasma,"[3]; animal 2, Baseline, 1min",52%
same,% Unmetabolized [^18F]FAHA in baboon plasma,"[3]; animal 2, Baseline, 2min",6%
same,% Unmetabolized [^18F]FAHA in baboon plasma,"[3]; animal 2, Baseline, 5min",2%
same,% Unmetabolized [^18F]FAHA in baboon plasma,"[3]; animal 2, Baseline, 10min",1%
same,% Unmetabolized [^18F]FAHA in baboon plasma,"[3]; animal 2, SAHA 0.25mg/kg iv 1 hour before, 1min",87%
same,% Unmetabolized [^18F]FAHA in baboon plasma,"[3]; animal 2, SAHA 0.25mg/kg iv 1 hour before, 2min",49%
same,% Unmetabolized [^18F]FAHA in baboon plasma,"[3]; animal 2, SAHA 0.25mg/kg iv 1 hour before, 5min",11%
same,% Unmetabolized [^18F]FAHA in baboon plasma,"[3]; animal 2, SAHA 0.25mg/kg iv 1 hour before, 10min",5%
same,% Unmetabolized [^18F]FAHA in baboon plasma,"[3]; animal 2, SAHA 0.5mg/kg iv 1 hour before, 1min",78%
same,% Unmetabolized [^18F]FAHA in baboon plasma,"[3]; animal 2, SAHA 0.5mg/kg iv 1 hour before, 2min",50%
same,% Unmetabolized [^18F]FAHA in baboon plasma,"[3]; animal 2, SAHA 0.5mg/kg iv 1 hour before, 5min",14%
same,% Unmetabolized [^18F]FAHA in baboon plasma,"[3]; animal 2, SAHA 0.5mg/kg iv 1 hour before, 10min",6%
same,% Unmetabolized [^18F]FAHA in baboon plasma,"[3]; animal 2, SAHA 1.0mg/kg iv 1 hour before, 1min",85%
same,% Unmetabolized [^18F]FAHA in baboon plasma,"[3]; animal 2, SAHA 1.0mg/kg iv 1 hour before, 5min",26%
same,% Unmetabolized [^18F]FAHA in baboon plasma,"[3]; animal 2, SAHA 1.0mg/kg iv 1 hour before, 10min",20%
same,tumor to muscle ratios,tumor xenografts; between 30–60 min post-injection,2.2–2.4
same,peak uptake in tumor xenografts,"tumor xenografts; peak at 30 min, rats implanted with carcinoma cells",0.43 %ID/g
